{
  "source": "ChEMBL document CHEMBL4414574",
  "about": "“Structure-Based Discovery and Development of a Series of Potent and Selective Bromodomain and Extra-Terminal Protein Inhibitors” (J Med Chem, 2019)",
  "key": {"RKO": {"system": "RKO", "assay": "Antiproliferative activity against human RKO cells after 72 hrs by CCK8 or SRB assay", "type": "functional, cell-based"}, "[1]": {"assay": "Clearance in dog liver microsomes", "type": "ADME, Canis lupus familiaris, Microsome", "settings": "read-out: CLH"}, "[2]": {"assay": "Half life in rat liver microsomes", "type": "ADME, Microsome"}, "[3]": {"assay": "Half life in ICR mouse plasma at 100 mg/kg, po administered via gavage measured after 0.25 to 24 hrs by UPLC/MS analysis", "type": "ADME, organism-based", "how_it_was_run": "(§1)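 Male ICR mice dosed orally in 1% DMSO/0.5% HPMC vehicle; plasma or brain drug levels used to derive Tmax, Cmax, AUC0-t, AUC0-inf and T1/2.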"}, "MV4-11 [4]": {"system": "MV4-11", "assay": "Induction of apoptosis in human MV4-11 cells assessed as reduction in BCL-2 mRNA expression after 24 hrs by real time qPCR analysis", "type": "functional, cell-based"}, "[5]": {"assay": "Cmax in rat plasma at 10 mg/kg, po", "type": "ADME, organism-based", "design": "dose 10 mg/kg, route oral"}, "[6]": {"assay": "Half life in ICR mouse brain at 50 mg/kg, po administered via gavage measured after 0.25 to 24 hrs by UPLC/MS analysis", "type": "ADME, organism-based", "how_it_was_run": "as §1"}, "[7]": {"assay": "AUC (0 to infinity) in ICR mouse plasma at 100 mg/kg, po administered via gavage measured after 0.25 to 24 hrs by UPLC/MS analysis", "type": "ADME, organism-based", "design": "dose 100 mg/kg, time infinity, route oral", "how_it_was_run": "(§2)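 Male ICR mice were dosed orally in 1% DMSO/0.5% HPMC vehicle. Plasma (and brain, where stated) concentrations gave Tmax, Cmax, T1/2, AUC0-t and AUC0-inf.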"}, "Cytochrome P450 3A4": {"target": "Cytochrome P450 3A4 (Homo sapiens, UniProt P08684)", "assay": "Time-dependent inhibition of CYP3A4 in human liver microsomes at 10 uM using midazolam or testosterone as substrate preincubated up to 30 mins followed by NADPH generating system addition and measured after 10 mins", "type": "ADME", "how_it_was_run": "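Human liver microsomes 0.2 mg/mL, 100 mM phosphate pH 7.4, 10 μM test compound, preincubated 0, 5, 10 and 30 min at 37 °C; then NADPH plus probe cocktail (5 μM midazolam, 50 μM testosterone, 5 μM dextromethorphan, 10 μM diclofenac, 50 μM phenacetin, 50 μM S-(+)-mephenytoin) added; 10 min reaction; kobs in units of 10^-4/min.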"}, "[8]": {"target": "Chromatin remodeling regulator CECR2 (Homo sapiens) (UniProt Q9BXF3)", "sequence (Q9BXF3 whole entry, looked up, the tested form may be a part)": "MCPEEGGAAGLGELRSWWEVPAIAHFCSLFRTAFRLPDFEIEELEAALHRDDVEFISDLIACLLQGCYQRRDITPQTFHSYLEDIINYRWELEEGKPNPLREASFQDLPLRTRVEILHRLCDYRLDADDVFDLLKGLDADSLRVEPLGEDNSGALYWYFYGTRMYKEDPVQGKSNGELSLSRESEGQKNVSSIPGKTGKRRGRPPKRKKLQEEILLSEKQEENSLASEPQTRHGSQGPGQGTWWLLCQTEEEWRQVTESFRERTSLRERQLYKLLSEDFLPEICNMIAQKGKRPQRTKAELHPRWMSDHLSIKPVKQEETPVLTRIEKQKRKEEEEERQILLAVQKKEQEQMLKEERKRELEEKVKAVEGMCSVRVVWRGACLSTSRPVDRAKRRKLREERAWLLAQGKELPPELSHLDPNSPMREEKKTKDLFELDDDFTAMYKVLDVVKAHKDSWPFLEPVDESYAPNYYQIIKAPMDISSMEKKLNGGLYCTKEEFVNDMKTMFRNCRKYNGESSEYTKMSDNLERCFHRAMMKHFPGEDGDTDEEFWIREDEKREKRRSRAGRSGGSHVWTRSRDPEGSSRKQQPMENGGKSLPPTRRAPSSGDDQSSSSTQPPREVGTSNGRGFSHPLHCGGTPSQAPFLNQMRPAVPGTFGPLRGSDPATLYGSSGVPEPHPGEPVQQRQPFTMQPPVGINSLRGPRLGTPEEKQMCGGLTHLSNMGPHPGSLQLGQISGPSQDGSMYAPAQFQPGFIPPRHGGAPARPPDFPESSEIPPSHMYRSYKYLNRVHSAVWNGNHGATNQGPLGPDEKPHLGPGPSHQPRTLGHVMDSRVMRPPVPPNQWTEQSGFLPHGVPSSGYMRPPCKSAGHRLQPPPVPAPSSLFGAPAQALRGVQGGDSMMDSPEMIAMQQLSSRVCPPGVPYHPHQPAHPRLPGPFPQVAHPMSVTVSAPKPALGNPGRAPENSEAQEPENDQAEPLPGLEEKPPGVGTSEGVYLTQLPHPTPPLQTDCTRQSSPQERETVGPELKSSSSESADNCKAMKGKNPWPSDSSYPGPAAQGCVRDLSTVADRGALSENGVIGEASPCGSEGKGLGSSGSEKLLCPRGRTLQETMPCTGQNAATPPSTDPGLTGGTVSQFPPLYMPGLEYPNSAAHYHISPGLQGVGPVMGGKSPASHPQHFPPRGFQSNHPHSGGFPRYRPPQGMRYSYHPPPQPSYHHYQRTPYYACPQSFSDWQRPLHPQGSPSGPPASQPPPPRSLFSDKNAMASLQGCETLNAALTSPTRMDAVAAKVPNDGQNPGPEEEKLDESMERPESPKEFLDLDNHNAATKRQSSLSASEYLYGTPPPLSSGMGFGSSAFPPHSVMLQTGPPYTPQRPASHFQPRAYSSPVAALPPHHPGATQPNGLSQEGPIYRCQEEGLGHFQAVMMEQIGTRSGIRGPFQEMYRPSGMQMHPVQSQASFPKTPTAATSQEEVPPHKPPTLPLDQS", "assay": "Binding affinity to human partial length CECR2 (P423 to D543 residues) expressed in Escherichia coli BL21 cells assessed as residual binding level at 1 uM measured after 1 hr by quantitative PCR based BROMOscan assay relative to control", "how_it_was_run": "(§3)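 A BROMOScan competition-binding panel of 32 bromodomains was run at a single 1 μM compound concentration. Results are primary-screen 'Percent Control', where lower values indicate stronger binding.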"}, "[9]": {"target": "Bromodomain-containing protein 3 (Homo sapiens) (UniProt Q15059)", "sequence (Q15059 2-726 limits assumed)": "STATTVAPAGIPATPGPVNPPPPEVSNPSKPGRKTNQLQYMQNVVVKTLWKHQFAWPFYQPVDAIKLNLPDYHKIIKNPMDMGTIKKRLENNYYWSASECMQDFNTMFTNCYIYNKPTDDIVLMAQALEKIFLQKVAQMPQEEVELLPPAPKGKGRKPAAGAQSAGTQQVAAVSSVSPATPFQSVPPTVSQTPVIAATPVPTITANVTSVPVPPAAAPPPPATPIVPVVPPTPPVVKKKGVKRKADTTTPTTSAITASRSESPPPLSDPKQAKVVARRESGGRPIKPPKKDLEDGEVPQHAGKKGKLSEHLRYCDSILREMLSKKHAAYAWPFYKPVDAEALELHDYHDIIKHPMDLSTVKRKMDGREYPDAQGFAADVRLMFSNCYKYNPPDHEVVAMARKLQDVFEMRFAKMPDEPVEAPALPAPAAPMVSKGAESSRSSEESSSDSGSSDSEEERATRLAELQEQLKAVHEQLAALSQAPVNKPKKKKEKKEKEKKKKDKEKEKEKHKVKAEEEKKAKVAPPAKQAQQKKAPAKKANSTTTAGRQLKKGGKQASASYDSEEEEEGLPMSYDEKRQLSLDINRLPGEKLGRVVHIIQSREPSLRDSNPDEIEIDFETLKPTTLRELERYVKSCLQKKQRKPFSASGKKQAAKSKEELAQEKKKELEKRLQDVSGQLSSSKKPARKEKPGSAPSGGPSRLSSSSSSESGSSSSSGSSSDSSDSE", "assay": "Binding affinity to human partial length BRD3 bromodomain 1 (P24 to E144 residues) expressed in Escherichia coli BL21 cells assessed as residual binding level at 1 uM measured after 1 hr by quantitative PCR based BROMOscan assay relative to control", "how_it_was_run": "as §3"}, "[10]": {"target": "Voltage-gated inwardly rectifying potassium channel KCNH2 (Homo sapiens, UniProt Q12809)", "sequence (Q12809 whole entry)": "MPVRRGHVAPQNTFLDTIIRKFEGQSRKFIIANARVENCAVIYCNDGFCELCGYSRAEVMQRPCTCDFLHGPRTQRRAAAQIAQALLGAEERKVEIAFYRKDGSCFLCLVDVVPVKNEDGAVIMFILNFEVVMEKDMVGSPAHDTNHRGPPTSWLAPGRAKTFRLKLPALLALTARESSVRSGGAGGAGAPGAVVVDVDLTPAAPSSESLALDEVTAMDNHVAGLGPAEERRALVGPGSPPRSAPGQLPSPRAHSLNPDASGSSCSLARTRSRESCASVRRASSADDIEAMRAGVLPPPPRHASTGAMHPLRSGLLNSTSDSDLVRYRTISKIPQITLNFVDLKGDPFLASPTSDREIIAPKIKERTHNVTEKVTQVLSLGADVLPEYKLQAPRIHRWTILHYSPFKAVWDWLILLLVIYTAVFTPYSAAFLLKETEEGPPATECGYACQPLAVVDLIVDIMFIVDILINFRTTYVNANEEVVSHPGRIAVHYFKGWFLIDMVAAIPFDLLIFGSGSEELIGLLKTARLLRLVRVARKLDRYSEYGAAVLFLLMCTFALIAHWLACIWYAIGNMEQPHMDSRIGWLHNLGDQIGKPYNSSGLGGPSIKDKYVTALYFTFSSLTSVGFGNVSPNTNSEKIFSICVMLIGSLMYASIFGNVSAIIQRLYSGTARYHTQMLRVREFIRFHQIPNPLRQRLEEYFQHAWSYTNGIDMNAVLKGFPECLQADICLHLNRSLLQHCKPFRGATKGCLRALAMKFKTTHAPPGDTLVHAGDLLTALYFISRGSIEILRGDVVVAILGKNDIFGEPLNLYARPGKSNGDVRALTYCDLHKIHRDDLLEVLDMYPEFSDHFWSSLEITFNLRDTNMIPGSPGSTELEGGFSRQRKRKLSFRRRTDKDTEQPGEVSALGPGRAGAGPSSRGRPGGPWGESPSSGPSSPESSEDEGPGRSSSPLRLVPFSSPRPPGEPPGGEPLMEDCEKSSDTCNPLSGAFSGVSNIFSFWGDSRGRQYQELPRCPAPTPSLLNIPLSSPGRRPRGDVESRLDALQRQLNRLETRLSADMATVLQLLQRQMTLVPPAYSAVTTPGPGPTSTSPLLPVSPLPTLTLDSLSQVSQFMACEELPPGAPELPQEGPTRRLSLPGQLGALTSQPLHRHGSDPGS", "assay": "Inhibition of human ERG at 40 uM by automatic patch clamp method"}, "[11]": {"assay": "Half life in mouse liver microsomes at 1 uM preincubated for 5 mins followed by NADPH addition and measured after 5 to 30 mins by LC/MS/MS analysis", "type": "ADME, Microsome", "settings": "microsomes, 1 µM"}, "[12]": {"assay": "AUC (0 to infinity) in ICR mouse plasma at 50 mg/kg, po administered via gavage measured after 0.25 to 24 hrs by UPLC/MS analysis", "type": "ADME, organism-based", "design": "dose 50 mg/kg, route oral, time infinity", "how_it_was_run": "as §2"}, "CYP3A4": {"target": "CYP3A4 (Homo sapiens, UniProt P08684)", "assay": "Reversible inhibition of CYP3A4 in human liver microsomes at 10 uM using midazolam or testosterone as substrate preincubated for 5 mins followed by NADPH addition and measured after 20 mins relative to control", "type": "ADME", "settings": "probe midazolam or testosterone", "how_it_was_run": "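Human liver microsomes 0.2 mg/mL, 100 mM phosphate pH 7.4, 10 μM test compound, probe cocktail (10 μM midazolam, 100 μM testosterone, 10 μM dextromethorphan, 20 μM diclofenac, 100 μM phenacetin, 100 μM mephenytoin); organic solvent <1%; 5 min preincubation at 37 °C, started with NADPH-generating system, 20 min reaction; metabolite formation expressed relative to PBS control.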"}, "MV4-11 [13]": {"system": "MV4-11", "assay": "Induction of apoptosis in human MV4-11 cells assessed as increase in cleaved caspase-9 level after 24 hrs by Western blot analysis", "type": "functional, cell-based", "how_it_was_run": "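MV4-11 cells exposed to test agent at the indicated doses for 24 h. Lysates immunoblotted for full-length and cleaved caspase-3, -7, -8 and -9, with GAPDH as the loading reference.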"}, "[14]": {"assay": "Cmax in ICR mouse plasma at 100 mg/kg, po administered via gavage measured after 0.25 to 24 hrs by UPLC/MS analysis", "type": "ADME, organism-based", "design": "dose 100 mg/kg, route oral", "how_it_was_run": "as §1"}, "[15]": {"assay": "AUC (0 to infinity) in ICR mouse at 10 mg/kg, po administered via gavage measured after 0.25 to 24 hrs by UPLC/MS analysis", "type": "ADME, organism-based", "design": "dose 10 mg/kg, route oral, time infinity", "settings": "in vivo", "how_it_was_run": "as §2"}, "[16]": {"assay": "Half life in rat brain at 50 mg/kg, po", "type": "ADME, organism-based"}, "[17]": {"target": "SWI/SNF-related matrix-associated actin-dependent regulator of chromatin subfamily A member 2 (Homo sapiens) (UniProt P51531)", "sequence (P51531 whole entry, the tested form may be a part)": "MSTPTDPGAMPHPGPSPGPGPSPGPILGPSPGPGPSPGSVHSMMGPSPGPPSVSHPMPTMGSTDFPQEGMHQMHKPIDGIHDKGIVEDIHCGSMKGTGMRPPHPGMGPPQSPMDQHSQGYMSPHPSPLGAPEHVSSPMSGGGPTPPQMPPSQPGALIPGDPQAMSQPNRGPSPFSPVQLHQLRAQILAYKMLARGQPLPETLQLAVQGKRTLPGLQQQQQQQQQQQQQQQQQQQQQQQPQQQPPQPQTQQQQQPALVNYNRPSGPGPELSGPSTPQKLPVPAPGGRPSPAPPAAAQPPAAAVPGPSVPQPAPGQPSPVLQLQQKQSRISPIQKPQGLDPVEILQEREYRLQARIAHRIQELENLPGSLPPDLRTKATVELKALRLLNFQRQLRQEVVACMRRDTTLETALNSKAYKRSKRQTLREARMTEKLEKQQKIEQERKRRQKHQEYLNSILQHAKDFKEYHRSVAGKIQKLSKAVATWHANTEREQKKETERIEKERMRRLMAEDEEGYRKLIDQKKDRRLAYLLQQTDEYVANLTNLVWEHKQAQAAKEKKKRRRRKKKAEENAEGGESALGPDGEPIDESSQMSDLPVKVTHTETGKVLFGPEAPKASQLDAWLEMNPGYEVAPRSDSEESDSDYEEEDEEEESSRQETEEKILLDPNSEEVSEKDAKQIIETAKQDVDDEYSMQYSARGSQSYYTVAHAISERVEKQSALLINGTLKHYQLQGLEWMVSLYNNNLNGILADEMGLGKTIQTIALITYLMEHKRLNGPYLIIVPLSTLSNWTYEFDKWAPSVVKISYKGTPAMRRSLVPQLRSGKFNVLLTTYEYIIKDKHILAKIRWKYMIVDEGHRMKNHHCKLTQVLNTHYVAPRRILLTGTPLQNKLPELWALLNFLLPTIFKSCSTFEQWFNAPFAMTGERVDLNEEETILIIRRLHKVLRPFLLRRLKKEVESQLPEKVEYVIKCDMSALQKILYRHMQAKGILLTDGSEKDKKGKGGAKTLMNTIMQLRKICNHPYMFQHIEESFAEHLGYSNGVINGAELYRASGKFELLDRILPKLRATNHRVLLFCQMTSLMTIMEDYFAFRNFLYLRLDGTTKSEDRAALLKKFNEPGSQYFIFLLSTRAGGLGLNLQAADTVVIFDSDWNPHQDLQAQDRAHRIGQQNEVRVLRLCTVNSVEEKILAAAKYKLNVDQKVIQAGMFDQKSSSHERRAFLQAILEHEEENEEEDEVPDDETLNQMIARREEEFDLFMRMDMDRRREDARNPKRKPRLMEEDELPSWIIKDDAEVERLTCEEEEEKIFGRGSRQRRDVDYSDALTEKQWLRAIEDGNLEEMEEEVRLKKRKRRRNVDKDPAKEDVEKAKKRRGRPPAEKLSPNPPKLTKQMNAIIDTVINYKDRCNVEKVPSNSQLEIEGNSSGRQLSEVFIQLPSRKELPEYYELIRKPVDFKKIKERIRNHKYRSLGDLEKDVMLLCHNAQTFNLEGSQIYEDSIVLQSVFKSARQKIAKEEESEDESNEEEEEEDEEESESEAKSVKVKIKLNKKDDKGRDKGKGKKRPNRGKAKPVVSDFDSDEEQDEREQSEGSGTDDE", "assay": "Binding affinity to human partial length SMARCA2 (S1377 to Q1486 residues) expressed in Escherichia coli BL21 cells assessed as residual binding level at 1 uM measured after 1 hr by quantitative PCR based BROMOscan assay relative to control", "how_it_was_run": "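Bromodomain panel screen (32 bromodomains) run at 1 μM single concentration; primary binding reported as 'Percent Control', lower values meaning stronger interaction.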"}, "[18]": {"assay": "AUC (0 to t) in rat plasma at 3 mg/kg, iv", "type": "ADME, organism-based", "how_it_was_run": "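Compound was given orally or intravenously in 1% DMSO/0.5% HPMC vehicle. Concentrations in plasma, or in brain where stated, gave Tmax, Cmax, T1/2, AUC0-t and AUC0-inf.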"}, "[19]": {"assay": "AUC (0 to infinity) in ICR mouse brain at 50 mg/kg, po administered via gavage measured after 0.25 to 24 hrs by UPLC/MS analysis", "type": "ADME, organism-based", "design": "dose 50 mg/kg, route oral, time infinity", "how_it_was_run": "as §2"}, "[20]": {"assay": "Drug uptake in plasma of Balb/c nude mouse xenografted with human MV4-11 cells at 10 to 50 mg/kg, po measured after 1 to 8 hrs", "type": "ADME, organism-based", "settings": "in vivo", "how_it_was_run": "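MV4-11 xenografts in BALB/c nude mice given oral compound; drug concentrations in plasma and tumor tissue measured at 1 h and 8 h after dosing.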"}, "[21]": {"assay": "Half life in ICR mouse at 10 mg/kg, po administered via gavage measured after 0.25 to 24 hrs by UPLC/MS analysis", "type": "ADME, organism-based", "settings": "in vivo", "how_it_was_run": "as §1"}, "MV4-11 [22]": {"system": "MV4-11", "assay": "Antitumor activity against human MV4-11 cells xenografted in Balb/c nude mouse assessed as tumor growth inhibition at 25 mg/kg, po administered once daily and measured twice a week by caliper method relative to control", "type": "functional", "settings": "MV4-11, po, read-out: TGI"}, "[23]": {"assay": "Cmax in ICR mouse brain at 50 mg/kg, po administered via gavage measured after 0.25 to 24 hrs by UPLC/MS analysis", "type": "ADME, organism-based", "design": "dose 50 mg/kg, route oral", "how_it_was_run": "as §1"}, "MV4-11 [24]": {"system": "MV4-11", "assay": "Induction of apoptosis in human MV4-11 cells assessed as reduction in c-IAP1 level after 24 hrs by Western blot analysis", "type": "functional, cell-based"}, "SK-OV-3": {"system": "SK-OV-3", "assay": "Antiproliferative activity against human SKOV3 cells after 72 hrs by CCK8 or SRB assay", "type": "functional, cell-based"}},
  "note": "Activity calls are given as the source filed them. The calls are words filed in the database; no cut-off is given here.",
  "data": [
    {"compound": "Cc1ccc(-n2nc(C(=O)N3C[C@@H](C)N[C@@H](C)C3)nc2-c2ccc3c(c2)N(C2CCCC2)[C@H](C)C(=O)N3C)cc1", "values": [
      {"measurement": "Activity", "setting": "RKO", "result": "Active"},
      {"measurement": "microsomal CLint", "setting": "[1]", "result": 77, "unit": "µL/min/mg"},
      {"measurement": "half-life", "setting": "[2]", "result": 0.817, "unit": "h"},
      {"measurement": "half-life", "setting": "[3]", "result": 4.4, "unit": "h"},
      {"measurement": "Activity", "setting": "MV4-11 [4]", "result": "Active"},
      {"measurement": "Cmax", "setting": "[5]", "result": 182, "unit": "ng/mL"},
      {"measurement": "half-life", "setting": "[6]", "result": 3, "unit": "h"},
      {"measurement": "AUC(0-inf)", "setting": "[7]", "result": 82400, "unit": "ng·h/mL"},
      {"measurement": "TDI", "setting": "Cytochrome P450 3A4", "result": 8, "unit": "×10⁻⁴ /min"},
      {"measurement": "Activity", "setting": "[8]", "result": "70 to 100", "unit": "%"},
      {"measurement": "Activity", "setting": "[9]", "result": "< 5", "unit": "%"},
      {"measurement": "inhibition (INH)", "setting": "[10]", "result": "Not Active"},
      {"measurement": "t1/2", "setting": "[11]", "result": 3.22, "unit": "h"},
      {"measurement": "AUC(0-inf)", "setting": "[12]", "result": 16800, "unit": "ng·h/mL"},
      {"measurement": "inhibition at 20 min, 10 µM", "setting": "CYP3A4", "result": "23 to 28", "unit": "%"},
      {"measurement": "Activity", "setting": "MV4-11 [13]", "result": "Dose-dependent effect"},
      {"measurement": "Cmax", "setting": "[14]", "result": 13800, "unit": "ng/mL"},
      {"measurement": "AUC(0-inf)", "setting": "[15]", "result": 7390, "unit": "ng·h/mL"},
      {"measurement": "half-life", "setting": "[16]", "result": 9.3, "unit": "h"},
      {"measurement": "Activity", "setting": "[17]", "result": "70 to 100", "unit": "%"},
      {"measurement": "AUC(0-t)", "setting": "[18]", "result": 2010, "unit": "ng·h/mL"},
      {"measurement": "AUC(0-inf)", "setting": "[19]", "result": 2340, "unit": "ng·h/mL"},
      {"measurement": "Drug uptake", "setting": "[20]", "result": "Active"},
      {"measurement": "half-life", "setting": "[21]", "result": 2.1, "unit": "h"},
      {"measurement": "inhibition in vivo at 25 mg/kg", "setting": "MV4-11 [22]", "result": 89.7, "unit": "%"},
      {"measurement": "Cmax", "setting": "[23]", "result": 377, "unit": "ng/mL"},
      {"measurement": "Activity", "setting": "MV4-11 [24]", "result": "Dose-dependent effect"},
      {"measurement": "Activity", "setting": "SK-OV-3", "result": "Active"}
    ]}
  ]
}
